Active and inactive are the calls of the source. The calls are words filed in the database; no cut-off is given here.
Assays:
PC-9/ER [1] = test: Induction of apoptosis in human PC-9/ER cells assessed as late apoptotic cells at 1 uM for 48 hrs by annexin V/PI staining based flow cytometric analysis relative to control; type: functional
How it was run: (§1)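 PC9/ER cells given a PTEN expression vector or mock vector, then Erlotinib 1 μM for 48 h. Cells stained with Annexin V–FITC/PI (5 min, room temperature, dark) and analyzed by flow cytometry.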

PC-9 [2] = test: Induction of apoptosis in human PC-9 cells assessed as late apoptotic cells at 0.1 uM for 48 hrs by annexin V/PI staining based flow cytometric analysis in presence of PTEN-siRNA relative to control; type: functional
How it was run: (§2)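 PC9 cells given PTEN siRNA or scramble siRNA, then Erlotinib 0.1 μM for 48 h. Apoptosis by Annexin V–FITC/PI staining for 5 min at room temperature in the dark, read by flow cytometry.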

PC-9 [3] = test: Induction of apoptosis in human PC-9 cells assessed as necrotic cells at 0.1 uM for 48 hrs by annexin V/PI staining based flow cytometric analysis relative to control; type: functional; how it was run: as §2
PC-9/ER [4] = test: Induction of apoptosis in human PC-9/ER cells assessed as early apoptotic cells at 1 uM for 48 hrs by annexin V/PI staining based flow cytometric analysis in presence of scramble non-target siRNA (reference value: 1.3%); type: functional
PC-9/ER [5] = test: Induction of apoptosis in human PC-9/ER cells assessed as late apoptotic cells at 1 uM for 48 hrs by annexin V/PI staining based flow cytometric analysis in presence of scramble non-target siRNA (reference value: 4.2%); type: functional
PC-9/ER [6] = test: Antitumor activity against human PC-9/ER cells xenografted in SCID mouse assessed as inhibition of tumor growth at 12.5 mg/kg, ip daily for 3 weeks; type: functional, organism-based
How it was run: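 Male SCID mice, 7–8 weeks old, injected s.c. in the right flank with 5 × 10^6 PC9/ER cells in PBS. At an average tumor volume of 50 mm3, randomized into groups of n = 6: saline, UNC0642 2.5 mg/kg bid i.p., Erlotinib 12.5 mg/kg/day i.p., or both. Tumor volume tracked and body weight recorded; tumors weighed after sacrifice at 3 weeks.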

PC-9 [7] = test: Induction of apoptosis in human PC-9 cells assessed as viable cells at 0.1 uM for 48 hrs by annexin V/PI staining based flow cytometric analysis relative to control; type: functional; conditions: read-out: Activity; how it was run: as §2
PC-9/ER [8] = test: Induction of apoptosis in human PC-9/ER cells assessed as viable cells at 1 uM for 48 hrs by annexin V/PI staining based flow cytometric analysis in presence of […] siRNA (reference value: 92.2%); type: functional; conditions: read-out: Activity
PC-9/ER [9] = test: Induction of apoptosis in human PC-9/ER cells assessed as necrotic cells at 1 uM for 48 hrs by annexin V/PI staining based flow cytometric analysis relative to control; type: functional; how it was run: as §1
PC-9/ER [10] = test: Induction of apoptosis in human PC-9/ER cells assessed as early apoptotic cells at 1 uM for 48 hrs by annexin V/PI staining based flow cytometric analysis in presence of PTEN vector relative to control; type: functional; how it was run: as §1
PC-9/ER [11] = test: Induction of apoptosis in human PC-9/ER cells assessed as early apoptotic cells at 1 uM for 48 hrs by annexin V/PI staining based flow cytometric analysis relative to control; type: functional; how it was run: as §1
PC-9 [12] = test: Induction of apoptosis in human PC-9 cells assessed as early apoptotic cells at 0.1 uM for 48 hrs by annexin V/PI staining based flow cytometric analysis relative to control; type: functional; how it was run: as §2
PC-9/ER [13] = test: Induction of apoptosis in human PC-9/ER cells assessed as late apoptotic cells at 1 uM for 48 hrs by annexin V/PI staining based flow cytometric analysis in presence of PTEN vector relative to control; type: functional; how it was run: as §1
PC-9 [14] = test: Induction of apoptosis in human PC-9 cells assessed as early apoptotic cells at 0.1 uM for 48 hrs by annexin V/PI staining based flow cytometric analysis in presence of PTEN-siRNA relative to control; type: functional; how it was run: as §2
PC-9/ER [15] = test: Induction of apoptosis in human PC-9/ER cells assessed as early apoptotic cells at 1 uM for 48 hrs by annexin V/PI staining based flow cytometric analysis (reference value: 0.9%); type: functional
PC-9/ER [16] = test: Antiproliferative activity against human PC-9/ER cells assessed as reduction in cell survival rate pretreated with UNC0638 followed by compound addition upto 1 uM incubated for 48 hrs by MTT assay; type: functional, cell-based
How it was run: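 PC9/ER cells pretreated with UNC0638 (100 nM), DMSO as control, then given Erlotinib at a range of concentrations for 48 h. Viability by MTT: 4 h at 37 °C, formazan dissolved in DMSO, absorbance at 570 nm.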

PC-9 [17] = test: Induction of apoptosis in human PC-9 cells assessed as viable cells at 0.1 uM for 48 hrs by annexin V/PI staining based flow cytometric analysis in presence of PTEN-siRNA relative to control; type: functional; conditions: read-out: Activity; how it was run: as §2
PC-9/ER [18] = test: Induction of apoptosis in human PC-9/ER cells assessed as viable cells at 1 uM for 48 hrs by annexin V/PI staining based flow cytometric analysis relative to control; type: functional; conditions: read-out: Activity; how it was run: as §1
PC-9/ER [19] = test: Induction of apoptosis in human PC-9/ER cells assessed as necrotic cells at 1 uM for 48 hrs by annexin V/PI staining based flow cytometric analysis in presence of […] siRNA (reference value: 2.3%); type: functional
PC-9/ER [20] = test: Induction of apoptosis in human PC-9/ER cells assessed as necrotic cells at 1 uM for 48 hrs by annexin V/PI staining based flow cytometric analysis in presence of PTEN vector relative to control; type: functional; how it was run: as §1
PC-9/ER [21] = test: Induction of apoptosis in human PC-9/ER cells assessed as late apoptotic cells at 1 uM for 48 hrs by annexin V/PI staining based flow cytometric analysis in presence of […] siRNA (reference value: 4.2%); type: functional
PC-9 [22] = test: Induction of apoptosis in human PC-9 cells assessed as necrotic cells at 0.1 uM for 48 hrs by annexin V/PI staining based flow cytometric analysis in presence of PTEN-siRNA relative to control; type: functional; how it was run: as §2
PC-9/ER [23] = test: Induction of apoptosis in human PC-9/ER cells assessed as viable cells at 1 uM for 48 hrs by annexin V/PI staining based flow cytometric analysis (reference value: 91.4%); type: functional; conditions: read-out: Activity
PC-9/ER [24] = test: Induction of apoptosis in human PC-9/ER cells assessed as necrotic cells at 1 uM for 48 hrs by annexin V/PI staining based flow cytometric analysis (reference value: 2.1%); type: functional
PC-9/ER [25] = test: Induction of apoptosis in human PC-9/ER cells assessed as late apoptotic cells at 1 uM for 48 hrs by annexin V/PI staining based flow cytometric analysis (reference value: 5.7%); type: functional
PC-9/ER [26] = test: Induction of apoptosis in human PC-9/ER cells assessed as viable cells at 1 uM for 48 hrs by annexin V/PI staining based flow cytometric analysis in presence of scramble non-target siRNA (reference value: 92.2%); type: functional; conditions: read-out: Activity
PC-9/ER [27] = test: Induction of apoptosis in human PC-9/ER cells assessed as necrotic cells at 1 uM for 48 hrs by annexin V/PI staining based flow cytometric analysis in presence of scramble non-target siRNA (reference value: 2.3%); type: functional
PC-9/ER [28] = test: Induction of apoptosis in human PC-9/ER cells assessed as early apoptotic cells at 1 uM for 48 hrs by annexin V/PI staining based flow cytometric analysis in presence of […] siRNA (reference value: 1.3%); type: functional
PC-9 [29] = test: Induction of apoptosis in human PC-9 cells assessed as late apoptotic cells at 0.1 uM for 48 hrs by annexin V/PI staining based flow cytometric analysis relative to control; type: functional; how it was run: as §2
PC-9/ER [30] = test: Induction of apoptosis in human PC-9/ER cells assessed as viable cells at 1 uM for 48 hrs by annexin V/PI staining based flow cytometric analysis in presence of PTEN vector relative to control; type: functional; conditions: read-out: Activity; how it was run: as §1

C#Cc1cccc(Nc2ncnc3cc(OCCOC)c(OCCOC)cc23)c1 [ERLOTINIB] was tested, and the Activity (PC-9/ER [1]) was 6.4%, the Activity (PC-9 [2]) was 6.6% and the Activity (PC-9 [3]) was 5.1%. For the same compound, the Activity (PC-9/ER [4]) was 1.3%, the Activity (PC-9/ER [5]) was 9.8% and the Activity (PC-9/ER [6]) was “inactive”. For the same compound, the viability at 0.1 µM (PC-9 [7]) was 58.2%, the viability at 1 µM (PC-9/ER [8]) was 77.4% and the Activity (PC-9/ER [9]) was 1.6%. The Activity (PC-9/ER [10]) was 22.7%, the Activity (PC-9/ER [11]) was 4.9% and the Activity (PC-9 [12]) was 17.9%. For the same compound, the Activity (PC-9/ER [13]) was 5.7%, the Activity (PC-9 [14]) was 15.3% and the Activity (PC-9/ER [15]) was 2.8%. The Activity (PC-9/ER [16]) was “Active”, the viability at 0.1 µM (PC-9 [17]) was 76.5% and the viability at 1 µM (PC-9/ER [18]) was 87.1%. It also gave an Activity (PC-9/ER [19]) of 4.5%, an Activity (PC-9/ER [20]) of 1.5% and an Activity (PC-9/ER [21]) of 17.5%. It also gave an Activity (PC-9 [22]) of 1.6%, a viability at 1 µM (PC-9/ER [23]) of 77.8% and an Activity (PC-9/ER [24]) of 4.9%. It also gave an Activity (PC-9/ER [25]) of 14.5%, a viability at 1 µM (PC-9/ER [26]) of 82.7% and an Activity (PC-9/ER [27]) of 6.2%. For the same compound, the Activity (PC-9/ER [28]) was 0.6%, the Activity (PC-9 [29]) was 18.8% and the viability at 1 µM (PC-9/ER [30]) was 70.1%.

From ChEMBL document CHEMBL5712896, “Targeting EHMT2 reverses EGFR-TKI resistance in NSCLC by epigenetically regulating the PTEN/AKT signaling pathway” (2018)
